Bioassay records from PubChem.
In the library only some 1.5% were active in any assay of this set; here they are far more common.
CCR6 antag: antagonists of human CCR6 receptor. P51684. hit rate 0.49% among 340,000. inhibition, % at 20 µM. CHO-K1 CCR6 PathHunter beta-arrestin, luminescence, CCL20-stimulated;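 active = compounds whose inhibition of the agonist-driven luminescence signal at 20 µM reaches about 50%, limit read from the data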;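 also: cells stimulated with CCL20 at 14 nM final; plate controls were DMSO with CCL20 for no effect and DMSO without agonist for full effect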
EBI2 antag: antagonists of human EBI2 receptor; hit rate 0.81% among 360,000; AID 651636; inhibition, % at 5 µM; EBI2 beta-arrestin recruitment, luminescence, 7a,25-OHC stimulated; in the data active = inhibition above about 38%;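 also: enzyme fragment complementation signal reports receptor beta-arrestin coupling in cells; 0% = agonist plus DMSO wells and 100% = wells without agonist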
Target sequence (P32249 whole entry, looked up, the tested form may be a part): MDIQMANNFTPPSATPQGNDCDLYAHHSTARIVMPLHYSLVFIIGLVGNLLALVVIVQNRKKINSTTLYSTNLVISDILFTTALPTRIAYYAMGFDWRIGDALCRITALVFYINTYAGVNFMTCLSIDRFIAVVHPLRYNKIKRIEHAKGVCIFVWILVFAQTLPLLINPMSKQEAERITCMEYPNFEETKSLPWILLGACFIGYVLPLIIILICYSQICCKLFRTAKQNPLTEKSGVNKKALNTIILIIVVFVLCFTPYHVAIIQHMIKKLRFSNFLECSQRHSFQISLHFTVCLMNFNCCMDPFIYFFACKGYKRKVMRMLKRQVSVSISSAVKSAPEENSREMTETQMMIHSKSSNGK
APJ antag: antagonists of human APJ apelin receptor. CHO-K1 APJ beta-arrestin complementation, luminescence. hit rate 0.32% among 330,000. AID 2521. inhibition, % at 20 µM;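 active = inhibition above about 40% at 20 µM, limit read from the data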;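 also: cells challenged with 10 nM apelin-13 agonist together with compound; plate controls were apelin-13 plus DMSO wells for no effect and DMSO wells lacking apelin-13 for full effect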
APJ ag: APJ receptor agonism. CHO-K1 APJ PathHunter beta-arrestin, luminescence; 0% DMSO wells, 100% apelin. activation, % at 20 µM. hit rate 0.11% among 330,000. AID 2520;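 active = activation more than six SD over the plate average, tested at 20 µM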;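 also: 0% = DMSO alone and 100% = apelin-13 at 10 nM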
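Assay system: CHO-K1 cells stably expressing ProLink-tagged human APJ and arrestin–beta-gal acceptor. Compound dosing: 20 µM single point, 1% DMSO. Times: 16-18 h seeding, 90 min dark compound exposure, 60 min detection. Detection: beta-gal luminescence. Evaluation: APJ–arrestin association signal. Controls: negative DMSO alone, positive Apelin-13 at 10 nM.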
CXCR6 inh: CXCR6 (human) receptor inhibition. inhibition, % at 20 µM. CHO-K1 PathHunter CXCR6 beta-arrestin, luminescence. O00574. hit rate 0.36% among 360,000; in the data active = inhibition above about 34%, passing the limit was not always enough;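 also: antagonist mode with CXCL16 agonist at 10 nM final; 0% = 10 nM CXCL16 with DMSO and 100% = unstimulated wells without agonist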
Target sequence (O00574 whole entry, looked up): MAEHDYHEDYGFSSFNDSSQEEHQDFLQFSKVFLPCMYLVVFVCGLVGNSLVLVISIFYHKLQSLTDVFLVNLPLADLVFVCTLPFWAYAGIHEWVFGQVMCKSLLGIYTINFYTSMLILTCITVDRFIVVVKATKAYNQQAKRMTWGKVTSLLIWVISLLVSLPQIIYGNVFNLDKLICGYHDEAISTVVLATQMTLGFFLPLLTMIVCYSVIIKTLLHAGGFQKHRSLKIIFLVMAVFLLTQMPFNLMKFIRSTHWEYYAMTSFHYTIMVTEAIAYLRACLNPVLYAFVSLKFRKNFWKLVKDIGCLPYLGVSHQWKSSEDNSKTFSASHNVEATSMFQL
EBI2 conf: EBI2 (human) antagonism, single concentration confirmation; shares compounds with EBI2 antag; EBI2 beta-arrestin luminescence, 7a,25-OHC antagonism; inhibition, % at 5 µM; hit rate 29% among 2,400;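 active = inhibition of at least 50%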
EBI2 ag: EBI2 agonism counter-screen | shares compounds with EBI2 antag | EBI2-expressing cells, agonist mode, luminescence, 60 min; 0% vehicle, 100% 7α,25-dihydroxycholesterol control | activation, % at 5 µM | 2,400 tested, under 10 active | AID 652000;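 active = activation of at least 50%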
bGal counter: inhibits E. coli beta-galactosidase, counter-screen for EBI2 antagonists | AID 652176 | shares compounds with EBI2 antag | inhibition, % at 5 µM | hit rate 1% among 2,400 | purified beta-galactosidase, luminescent Galacton Star, 15 min;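 active = replicate-average signal at least 3 plate SD below neutral wells, shown as high inhibition, flagging enzyme-inhibiting false positives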;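 also: 0% = DMSO wells with enzyme and 100% = wells lacking enzyme; higher means stronger loss of beta-gal luminescence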
Active calls of the source: *; / = not tested or not shown.

SMILES	CCR6 antag	EBI2 antag	APJ antag	APJ ag	CXCR6 inh	EBI2 conf	EBI2 ag	bGal counter
CCC(=O)NC(c1ccc(OC)c(OC)c1)c1cc(Cl)c2cccnc2c1O (centres undefined)	6.5	17.2	/	/	1.3	/	/	/
COc1ccc(C(=O)C2CCN(C(=S)NCC3CCCO3)CC2)cc1 (centres undefined)	7.0	61.4*	5.3	-0.5	-6.7	26.1	0.7	5.1
CN1CCc2c(sc(/N=C/c3c[nH]c4ccccc34)c2C(N)=O)C1	34.7	-2.5	18.6	-1.2	-24.7	/	/	/
COc1ccc(NC(=S)N2CCC(C(=O)c3ccc(F)cc3)CC2)cc1	5.1	13.2	/	/	-6.7	/	/	/
O=C(CCS(=O)(=O)c1ccccc1)NNC(=O)CSc1ccccc1F	2.8	-7.5	-11.8	-1.4	3.8	/	/	/
COc1cccc(CN(C(=O)Cn2nnc(-c3ccccc3F)n2)C(C(=O)NC(C)(C)C)c2ccncc2)c1 (centres undefined)	4.2	-6.6	-7.7	-3.2	-0.7	/	/	/
O=S(=O)(c1ccc(NC(=S)NN=C(Cc2ccccc2)Cc2ccccc2)cc1)N1CCOCC1	7.8	45.6*	4.3	1.3	-0.3	-5.4	2.2	4.9
O=C(CCC(=O)N1CCOc2ccccc21)NCc1cccnc1	12.6	-0.9	9.7	-2.2	0.6	/	/	/
COc1ccc(C(C)=O)cc1COC(=O)C1CCN(C(=O)c2ccc(Cl)cc2)CC1	14.5	77.4*	0.2	-4.2	-1.4	38.6	1.4	8.6
CC(C)c1ccc(NC(=S)Nc2ccc(OC(F)(F)F)cc2)cc1	12.6	55.3*	-9.3	-2.0	1.1	51.0*	2.5	3.1
COc1ccc2[nH]c(C(=O)N3CCC(Cc4ccccc4)CC3)cc2c1	3.7	83.9*	-9.7	-0.8	1.9	51.3*	-1.2	-11.6
C/C(=N\NC(=O)C1CCCN(S(=O)(=O)c2ccccc2)C1)c1ccncc1 (centres undefined)	2.7	-10.4	-8.3	-2.4	-8.8	/	/	/
CCCCN=c1sc(C(=O)OC)cc(=O)n1CCCC	6.5	34.1	11.2	0.5	-1.0	/	/	/
Cc1c(NC(=O)c2ccc(CC(C)C)o2)c(=O)n(-c2ccccc2)n1C	2.6	9.0	6.4	-2.8	-1.5	/	/	/
COc1ccc(CCN2CC(C(=O)N(C)CCOc3ccccc3)CCC2=O)cc1 (centres undefined)	7.9	42.0	23.7	0.6	-7.1	/	/	/
O=C(c1ccc2ncsc2c1)N1CCN(c2ccccc2Cl)CC1	-2.6	73.9*	-2.0	-0.6	0.0	53.9*	0.7	1.1
COc1ccc(NC(=O)c2cc3ccccc3cc2OC)cc1	11.2	65.2*	18.1	-4.6	-2.4	35.6	1.2	4.9
O=C1C=C(c2ccc(CO)cc2)C[C@@H](c2ccc(F)cc2)C1	/	22.3	/	/	5.6	/	/	/
CCOC(=O)N1CCN(C(=O)/C=C/c2ccc([N+](=O)[O-])cc2)CC1	-6.3	80.2*	16.6	0.7	-5.9	57.7*	0.1	6.8
COc1cc(OC)cc(-c2c(Sc3ccccc3)c3cc(-c4cnc(OC)nc4)ccc3n2C)c1	/	65.1*	/	/	2.9	9.8	-1.3	-5.8
O=C(c1ccccc1)C1CCN(C(=O)c2ccc(Cl)cc2)CC1	10.3	86.4*	4.0	-3.4	-0.6	72.5*	1.7	5.4
O=C(c1ccc(F)cc1)C1CCN(C(=S)NCC2CCCO2)CC1 (centres undefined)	-0.4	51.1*	-2.1	-2.9	-7.4	15.9	-0.5	-9.1
CC(C)NC(=O)N(C)C[C@H]1OCc2cnnn2CCCC(=O)N([C@H](C)CO)C[C@H]1C	/	-1.8	/	/	9.5	/	/	/
O=C(Oc1ccc(-c2cnc3ccccc3n2)cc1)c1cc([N+](=O)[O-])ccc1Cl	12.3	54.7*	-12.7	5.6	0.7	11.7	-0.2	3.9
CCOC(=O)CSC1=Nc2ccccc2C2=NC(CC(=O)NCc3ccccc3)C(=O)N12 (centres undefined)	10.2	-6.0	5.5	5.7	1.7	/	/	/
SMILES	CCR6 antag	EBI2 antag	APJ antag	APJ ag	CXCR6 inh	EBI2 conf	EBI2 ag	bGal counter
O=C(NCc1ccc(F)cc1)c1cc(C2CCCCN2C(=O)CCc2ccccc2)on1 (centres undefined)	/	7.8	/	/	4.3	/	/	/
O=C(Nc1cccc(F)c1)N1CCC(c2ccccc2)CC1	12.9	67.0*	0.7	-3.3	-0.8	40.9	-0.3	-9.3
COC(=O)/C=C1\OCc2cc(OC)c(OC)cc21	/	-3.7	/	/	/	/	/	/
COCCOC(=O)c1c(NC(=O)CNC2CCCc3ccccc32)sc(C(N)=O)c1C (centres undefined)	10.4	82.0*	-24.8	-0.9	5.0	42.0	-1.8	-6.1
COc1ccc2c(C)c(Cl)c(=O)oc2c1	-14.0	0.3	-4.0	1.8	-1.1	/	/	/
CC(Oc1ccc2c(-c3ccccc3)cc(=O)oc2c1)C(=O)NCC(O)c1ccccc1 (centres undefined)	2.2	13.4	-54.2	-1.8	8.2	/	/	/
Cc1ccc(C2=CC(=O)C[C@H](c3ccc(F)cc3)C2)cc1	25.5	70.3*	8.6	-3.5	11.5	36.5	1.5	6.5
O=C1c2cccc([N+](=O)[O-])c2C(=O)N1C1CCCCC1	-25.9	5.7	-11.3	-2.7	-6.6	/	/	/
O=C(C1=C[C@@H](c2ccc(Br)cc2)C[C@@H](OCc2ccc(CO)cc2)O1)N1CCN(Cc2ccc3c(c2)OCO3)CC1	6.2	40.9*	-18.5	2.1	4.3	-1.1	-1.0	-13.7
N#Cc1ccc(OCC(O)CN2CCN(C(c3ccccc3)c3ccccc3)CC2)cc1 (centres undefined)	9.5	88.6*	2.5	-1.4	3.5	58.9*	-0.9	-11.0
O=c1n(Cc2ccccc2)c2cc(Cl)cnc2n1Cc1ccccc1	18.9	71.2*	28.6	-2.6	7.5	50.4*	0.5	6.5
CCCCc1cc(=O)oc2cc(C)cc(OC(C)C(=O)NCc3ccncc3)c12 (centres undefined)	12.3	3.2	-20.8	0.3	9.1	/	/	/
Cc1cccc(NC2=CC(=O)CC(C)(C)C2)c1C	8.0	5.1	-2.6	-1.0	5.3	/	/	/
O=C1C=C(c2ccc(OC(F)(F)F)cc2)C[C@@H](c2ccc(Cl)cc2)C1	18.9	65.1*	11.9	-3.7	-2.1	35.5	-0.8	-12.2
Nc1cc(S(=O)(=O)O)cc2ccc(S(=O)(=O)O)cc12	-1.6	-33.0	/	/	-12.1	/	/	/
CC1=C(C#N)C(=O)N(C2CCS(=O)(=O)C2)C(=O)/C1=C\c1ccc(C)o1 (centres undefined)	/	/	4.6	-0.9	/	/	/	/
Cc1nc2c(OCc3ccccc3)cccn2c1N(C)C(=O)C1CCCCC1	/	-0.8	/	/	-3.8	/	/	/
CCOC(=O)N1CCN(C(=O)c2cc3cc(C)ccc3[nH]2)CC1	-13.8	88.1*	-4.9	-2.6	6.1	67.2*	0.2	7.5
